GASC-1 inh – inhibitors of human GASC-1 (JMJD2C) demethylase | Q9H3R0 | GST-JMJD2C(1-420) H3K9me3 demethylation, DELFIA europium | inhibition, % at 2.35 µM | actives 0.069% (n = 330,000) | AID 2099;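 active = more than half of a compound's replicate wells show inhibition beyond 50%, single wells judged on their own value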;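 also: signal counts dimethyl H3K9 product captured on neutravidin plate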
Target sequence (Q9H3R0 1-420 limits assumed): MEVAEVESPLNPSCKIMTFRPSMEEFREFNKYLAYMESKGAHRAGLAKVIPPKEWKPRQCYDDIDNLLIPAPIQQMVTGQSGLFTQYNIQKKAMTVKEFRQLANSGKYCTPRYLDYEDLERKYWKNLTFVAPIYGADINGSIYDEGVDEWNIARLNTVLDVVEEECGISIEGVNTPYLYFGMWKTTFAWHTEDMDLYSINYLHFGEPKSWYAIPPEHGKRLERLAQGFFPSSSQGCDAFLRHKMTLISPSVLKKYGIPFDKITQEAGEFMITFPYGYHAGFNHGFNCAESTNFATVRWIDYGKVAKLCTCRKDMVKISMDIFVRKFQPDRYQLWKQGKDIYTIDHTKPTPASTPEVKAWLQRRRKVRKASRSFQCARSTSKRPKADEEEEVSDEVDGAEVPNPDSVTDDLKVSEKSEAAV
NR2E3 ag-1 – NR2E3 (human) agonism; inhibition of corepressor binding, % at 4.78 µM; actives 0.12% (n = 320,000); AID 2300; GST-NR2E3/biotin-RetCOR TR-FRET, 1536-well;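 active = percent inhibition above the cutoff of mean plus 3 SD of all tested compounds, set per screening campaign, cut at about 20% in these data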
Target sequence (Q9Y5X4 whole entry, looked up): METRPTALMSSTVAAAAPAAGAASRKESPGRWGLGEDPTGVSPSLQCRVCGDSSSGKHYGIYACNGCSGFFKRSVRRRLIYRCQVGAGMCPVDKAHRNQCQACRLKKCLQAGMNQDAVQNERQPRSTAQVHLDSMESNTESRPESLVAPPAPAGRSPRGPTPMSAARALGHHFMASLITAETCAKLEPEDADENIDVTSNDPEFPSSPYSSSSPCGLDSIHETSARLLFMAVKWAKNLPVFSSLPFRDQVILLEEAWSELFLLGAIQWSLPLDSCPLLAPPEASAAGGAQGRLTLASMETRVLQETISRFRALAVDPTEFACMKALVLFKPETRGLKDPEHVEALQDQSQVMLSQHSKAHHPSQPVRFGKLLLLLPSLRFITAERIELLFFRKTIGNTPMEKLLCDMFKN
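System: GST-tagged NR2E3 plus biotinylated RetCOR corepressor; Buffer or medium: pH 7.5 Tris-based buffer; Probe or stimulus: RetCOR corepressor, biotinylated, 7 nM; Doses: compound at 4.8 µM, single dose; Schedule: 5 h incubation at 4 °C; Technique: time-resolved FRET; Evaluation: percent inhibition of TR-FRET ratio; Replication: one well per compound, singlicate testing.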
ADAM17 inh – inhibits human ADAM17 | recombinant ADAM17, EDANS/DABCYL FRET peptide cleavage | inhibition, % at 6.95 µM | actives 0.83% (n = 370,000);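 active = inhibition above the mean of compounds lying between control limits plus 3 SD, set per campaign, cut at about 8.5% in these data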
proKLK7 act – activates the human kallikrein-7 zymogen; actives 0.9% (n = 370,000); purified proKLK7, EDANS-DABCYL substrate fluorescence; 100% is mature enzyme control, 0% vehicle; activation, % at 7 µM;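 active = activation above the mean of all tested compounds plus 3 SD, computed per campaign excluding outliers beyond control limits, cut at about 13% in these data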
NR2E3 ag-2 – agonists of human NR2E3 nuclear receptor | Q9Y5X4 | CHO-S Gal4-NCOR/VP16-NR2E3 two-hybrid, luciferase | inhibition of corepressor binding, % at 3.98 µM | actives 0.35% (n = 360,000) | AID 602229;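 active = inhibition above the mean of all tested compounds plus 3 SD, cut at about 70% in these data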;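 also: higher means lower luciferase signal from less NR2E3 corepressor binding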
ADAM10 inh – inhibitors of human ADAM10. recombinant ADAM10, EDANS/DABCYL FRET peptide cleavage, 3 h. inhibition, % at 7 µM. actives 0.62% (n = 370,000);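 active = inhibition above a per-campaign cutoff equal to the mean of compounds falling between control-based bounds plus 3 SD, cut at about 20% in these data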
NR2E3 ag confirm-1 – NR2E3 (human) agonism, confirmation; shares compounds with NR2E3 ag-1; cell-free NR2E3 corepressor release, TR-FRET, 5 h; activation (reported as inhibition), % at 3.98 µM; actives 39% (n = 360); in the data active = activation above about 20%
PPARg-NCOR2 ag – PPARg-NCOR2 interaction agonism, NR2E3 counter-screen. shares compounds with NR2E3 ag-1. TR-FRET PPARg-NCOR2 coregulator interaction, biochemical. inhibition, % at 3.98 µM. actives 45% (n = 360); in the data active = inhibition above about 20%
NR2E3 ag confirm-2 – NR2E3 agonism confirmed in two-hybrid assay. CHO-S mammalian two-hybrid NR2E3-NCOR, luciferase luminescence. inhibition, % at 3.98 µM. shares compounds with NR2E3 ag-2. actives 51% (n = 2,300). AID 624378;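 active = average inhibition above a cutoff equal to the mean inhibition of all tested compounds plus one SD, cut at about 70% in these data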
GAL4-VP16 luc – counter-screen for NR2E3 agonists: GAL4-VP16 reporter inhibitors | shares compounds with NR2E3 ag-2 | CHO-S GAL4-VP16 luciferase reporter, luminescence | inhibition, % at 3.98 µM | actives 29% (n = 2,300) | AID 624379;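 active = mean inhibition above a cutoff equal to the average over all tested compounds plus one standard deviation, cut at about 70% in these data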;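 also: luciferase from a UAS reporter driven by GAL4-VP16 transactivation; higher means less reporter light so more repression of VP16 activity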
proKLK7 act conf – proKLK7 activation, confirmation; actives 68% (n = 3,200); activation, % at 7 µM; purified proKLK7, EDANS-DABCYL substrate fluorescence; scaled: vehicle 0, mature enzyme 100; shares compounds with proKLK7 act; AID 686949;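 active = activation, as change over the incubation, above the mean of all tested compounds plus 3 SD, cut at about 13% in these data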
EDANS-DABCYL int – counter-screen for kallikrein-7 activators: EDANS-DABCYL optical interference; shares compounds with proKLK7 act; EDANS-DABCYL substrate fluorescence interference, no enzyme, 4 h; solvent 0%, active enzyme control 100%; activation, % at 7 µM; actives 80% (n = 3,200); AID 686952;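 active = activation above the all-compound mean plus 3 SD, ignoring values outside control-based bounds, cut at about 4.8% in these data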;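 also: value is the 4 h activation minus the activation read at time zero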
K7 EDANS ctr – counter-screen for kallikrein-7 activators: EDANS-DABCYL interference, dose response. shares compounds with proKLK7 act. EDANS-DABCYL peptide fluorescence interference, no enzyme. EC50, µM. actives 20% (n = 250);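 active = compounds that raise the fluorescence signal in this interference counterscreen, with EC50 at or below 10 µM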;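 also: intact quenched peptide substrate alone read at 355 nm excitation and 520 nm emission; signal is fluorescence gain from T0 to T4 after four hours at room temperature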
Large screens that a line does not name were inactive (follow-up assays come after a bar, where shown). Most compounds without a hit are left out; they make up all but 2.5% or so of the library.

CC(=O)Nc1ccc(S(=O)(=O)C(C#N)c2nc3ccccc3nc2NCCCO)cc1 (stereo unspecified)	proKLK7 act 39 | proKLK7 act conf 53 | EDANS-DABCYL int 69
CN(Cc1ccccc1)C(=O)Cn1nnc(-c2ccccc2)c1COc1ccccc1	none (no result: GASC-1 inh, NR2E3 ag-1)
O=C(O)c1ccc2c(c1)[C@@H]1C=CC[C@@H]1[C@H](c1ccccn1)N2	NR2E3 ag-1 48 | NR2E3 ag confirm-1 inactive | PPARg-NCOR2 ag inactive
CCc1ccc([C@H]2[C@@H]3C(=O)C[C@@H]4C(=O)N(C)C(=O)[C@@H]4[C@@H]3CN2S(=O)(=O)c2ccc(C)cc2)cc1	none (no result: GASC-1 inh, NR2E3 ag-1)
CS(=O)(=O)N1CCc2cc(S(=O)(=O)Nc3ccc4c(c3)OCCO4)ccc21	none | NR2E3 ag confirm-2 inactive | GAL4-VP16 luc inactive
COc1ccc(NS(=O)(=O)c2ccc(-c3coc(C)n3)cc2)cc1OC	NR2E3 ag-2 108 | NR2E3 ag confirm-2 99 | GAL4-VP16 luc 87
Cc1ccc(NS(=O)(=O)c2ccc(-n3cccn3)cc2)c(Br)c1	none (no result: GASC-1 inh, NR2E3 ag-1) | NR2E3 ag confirm-2 inactive | GAL4-VP16 luc inactive
Cc1cc(=O)n2c(ccc3ccccc32)c1C#N	none
COC(=O)[C@H](C(C)C)N1CCc2nnn(CC3CCCCC3)c2-c2cc(F)ccc2S1(=O)=O	none (no result: GASC-1 inh, NR2E3 ag-1, NR2E3 ag-2)
S=c1nc(SCc2ccccc2)[nH]c2ccccc12	NR2E3 ag-1 35.1 | NR2E3 ag confirm-1 36.3 | PPARg-NCOR2 ag 55.0 | NR2E3 ag confirm-2 inactive | GAL4-VP16 luc inactive
COc1ccc(NC(=O)c2ccc([N+](=O)[O-])o2)cc1	none
Cc1cccc2c1c1ccc3c(c1n2C)C(=O)C=CC3=O	none (no result: GASC-1 inh, NR2E3 ag-1)
COc1ccc(-c2noc(C3CCCN(C(=O)Nc4ccc5c(c4)OCO5)C3)n2)cc1 (stereo unspecified)	none (no result: GASC-1 inh, NR2E3 ag-1, NR2E3 ag-2)
O=C(C1=C(O)C(=O)N(CCc2ccccc2)C1c1cccnc1)c1ccco1 (stereo unspecified)	NR2E3 ag-1 25.4 | NR2E3 ag confirm-1 inactive | PPARg-NCOR2 ag 23.1
Nc1nc2sc3c(c2cc1C(=O)N1CCOCC1)CCCC3	proKLK7 act 14 | proKLK7 act conf inactive | EDANS-DABCYL int 14
Cc1cccc(-n2c(C)c(-c3ccccc3)[nH]c2=S)c1	none
O=C(CC(SCCO)c1ccc2c(c1)OCO2)c1ccco1 (stereo unspecified)	proKLK7 act 17 | proKLK7 act conf 48 | EDANS-DABCYL int 46
COC(=O)c1cc(C)nc2c1C(=O)C(=O)C=C2N1CCOCC1	NR2E3 ag-1 38 | NR2E3 ag confirm-1 43 | PPARg-NCOR2 ag 57
COc1cccc(NC(=O)c2cc3ccccc3cc2OC)c1	none
CCc1cc2c(nc1CC)CCCN2C	proKLK7 act 29.5 (no result: GASC-1 inh, NR2E3 ag-1, NR2E3 ag-2) | proKLK7 act conf inactive | EDANS-DABCYL int inactive
CC(C)OCCCNC(=O)c1cc(-c2cccs2)nc2ccccc12	proKLK7 act 15 | proKLK7 act conf 13 | EDANS-DABCYL int 13
NNC(=O)c1ccc(Cn2cc(Cl)cn2)cc1	none
CCOC(=O)c1oc2ccc(OC)cc2c1NC(=O)CN1CCN(C)CC1	proKLK7 act 16 | proKLK7 act conf inactive | EDANS-DABCYL int inactive
O=C(C1=C(O)C(=O)N(CCCn2ccnc2)C1c1ccc(F)cc1)c1ccco1 (stereo unspecified)	NR2E3 ag-1 36.2 | NR2E3 ag confirm-1 inactive | PPARg-NCOR2 ag inactive
CCOc1cccc(C2C(C(=O)c3ccc(C)o3)=C(O)C(=O)N2CCCn2ccnc2)c1 (stereo unspecified)	NR2E3 ag-1 24 | NR2E3 ag confirm-1 29 | PPARg-NCOR2 ag 28
O=C1C=C(c2cccc(Cl)c2)C[C@@H](c2ccc(Cl)cc2)C1	none
Cc1cccc(C)c1NC(=O)COc1ccccc1C(=O)Nc1ccc(Br)cn1	NR2E3 ag-1 44 | NR2E3 ag confirm-1 42 | PPARg-NCOR2 ag 49
O=C(NCCCN1CCCC1=O)c1cc2nc(-c3ccco3)cc(C(F)(F)F)n2n1	NR2E3 ag-1 21.9, proKLK7 act 14.4 | NR2E3 ag confirm-1 inactive | PPARg-NCOR2 ag inactive | proKLK7 act conf 12.6 | EDANS-DABCYL int inactive | K7 EDANS ctr inactive
CN(Cc1cc([N+](=O)[O-])c2cccnc2c1O)C1CCCCC1	none (no result: ADAM17 inh, proKLK7 act, NR2E3 ag-2, ADAM10 inh)
O=C(NC1CCCCCC1)c1cc2c(=O)n3ccccc3nc2s1	proKLK7 act 25.1 | proKLK7 act conf 15.9 | EDANS-DABCYL int 7.9 | K7 EDANS ctr inactive
CN(CC(=O)Nc1ccc(F)c(F)c1F)C(=O)C1=NN(c2ccccc2)C(=O)CC1	none (no result: GASC-1 inh)
COc1cccc(NC(=O)CN2C(=O)CSc3ccc(S(=O)(=O)N4CCOCC4)cc32)c1	none
Cc1cccc(NC(=O)/C(=C\c2cccs2)NC(=O)c2ccccc2)c1	none (no result: ADAM17 inh, proKLK7 act, ADAM10 inh) | NR2E3 ag confirm-2 inactive | GAL4-VP16 luc inactive
N#Cc1ccc(CCc2ccccc2)[nH]c1=O	none (no result: GASC-1 inh, NR2E3 ag-1)
O=C(NCc1ccncc1)[C@@H]1CCCN1C(=O)[C@H]1CCCN1C(=O)c1cccc(Cl)c1	none (no result: GASC-1 inh, NR2E3 ag-1)
Cc1ccccc1S(=O)(=O)N1[C@@H](c2ccccc2)C(C(=O)O)=CC[C@H]1c1ccc(Cl)cc1	none
Cc1cc(=O)n2ccccc2c1C#N	proKLK7 act 48 | proKLK7 act conf 70 | EDANS-DABCYL int 70
